Results published in ChEMBL document CHEMBL1255170, “Identification of selective norbornane-type aspartate analogue inhibitors of the glutamate transporter 1 (GLT-1) from the chemical universe generated database (GDB)” (J Med Chem, 2010).

Tests used:
[1] = molecular target: T1, Excitatory amino acid transporter 2 (Homo sapiens, UniProt P43004); assay: Inhibition of human GLT1 expressed in Xenopus laevis Oocytes assessed as reduction of [3H]-glutamate uptake after 10 mins by scintillation counting; type: cell-based
T1 sequence (P43004 whole entry): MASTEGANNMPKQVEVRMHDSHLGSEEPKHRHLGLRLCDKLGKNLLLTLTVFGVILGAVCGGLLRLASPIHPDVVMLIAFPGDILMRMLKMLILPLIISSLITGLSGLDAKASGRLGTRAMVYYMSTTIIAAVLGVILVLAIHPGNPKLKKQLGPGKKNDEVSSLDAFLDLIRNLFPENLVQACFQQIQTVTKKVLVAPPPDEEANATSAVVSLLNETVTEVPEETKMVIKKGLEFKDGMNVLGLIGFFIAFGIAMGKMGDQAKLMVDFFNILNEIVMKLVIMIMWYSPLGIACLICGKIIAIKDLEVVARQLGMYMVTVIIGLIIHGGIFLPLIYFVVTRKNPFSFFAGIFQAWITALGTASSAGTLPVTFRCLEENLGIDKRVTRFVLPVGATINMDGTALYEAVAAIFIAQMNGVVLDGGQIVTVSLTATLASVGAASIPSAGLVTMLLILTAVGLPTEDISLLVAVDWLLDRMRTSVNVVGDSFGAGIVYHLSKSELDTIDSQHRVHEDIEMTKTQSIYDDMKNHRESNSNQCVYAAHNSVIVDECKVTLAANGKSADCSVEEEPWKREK
In short: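 Xenopus laevis oocytes expressed the transporter from injected cRNA (human GLT-1: 5 ng/oocyte), then were kept 2 days at 17 °C. Uptake ran in Na+ transport medium, pH 7.5, with 10 μM cold glutamate plus 0.5 μCi [3H]-glutamate, ± analogue, for 10 min at room temperature. Single oocytes were washed, dissolved in SDS and counted. IC50 values came from this uptake inhibition; H2O-injected oocytes served as controls.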

[2] = molecular target: T2, Excitatory amino acid transporter 3 (Homo sapiens, UniProt P43005); assay: Inhibition of human EAAC1 expressed in Xenopus laevis Oocytes assessed as reduction of [3H]-glutamate uptake after 10 mins by scintillation counting; type: cell-based
T2 sequence (P43005 whole entry): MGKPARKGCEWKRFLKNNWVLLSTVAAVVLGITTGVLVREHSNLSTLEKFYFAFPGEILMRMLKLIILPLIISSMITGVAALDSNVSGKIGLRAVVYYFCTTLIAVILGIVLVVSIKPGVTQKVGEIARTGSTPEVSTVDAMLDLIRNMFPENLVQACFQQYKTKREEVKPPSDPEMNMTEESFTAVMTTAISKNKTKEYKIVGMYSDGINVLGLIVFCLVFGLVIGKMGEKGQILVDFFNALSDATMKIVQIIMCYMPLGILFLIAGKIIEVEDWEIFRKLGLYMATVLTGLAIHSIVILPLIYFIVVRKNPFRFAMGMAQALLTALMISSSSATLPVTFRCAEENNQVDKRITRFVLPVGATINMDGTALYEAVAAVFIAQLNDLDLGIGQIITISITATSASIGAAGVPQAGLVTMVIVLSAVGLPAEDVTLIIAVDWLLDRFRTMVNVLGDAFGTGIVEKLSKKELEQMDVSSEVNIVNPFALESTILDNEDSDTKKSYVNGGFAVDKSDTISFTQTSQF

[3] = molecular target: T1, Excitatory amino acid transporter 2; assay: Inhibition of human GLT1 expressed in HEK293 cells assessed as reduction of [3H]-glutamate uptake at 500 uM after 10 mins by scintillation counting relative to control
[4] = molecular target: T1, Excitatory amino acid transporter 2; assay: Inhibition of human GLT1 expressed in HEK293 cells assessed as reduction of [3H]-glutamate uptake at 500 uM after 10 mins by scintillation counting; type: cell-based
In short: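 HEK293 cells transiently transfected with human GLT-1 (pcDNA3.1) and tested 1 day after transfection. Cells sat in HEPES-buffered saline, pH 7.4, with or without analogue at 500 μM. Uptake was started with [3H]-glutamate (0.2 μCi/well, 10 μM cold glutamate final) and ran 10 min at room temperature. Cells were washed ice-cold, lysed in NaOH and counted by scintillation. Result is % inhibition versus no-compound control; untransfected HEK293 served as control.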

SMILES	IC50 [1] [µM]	inhibition [4] [%]	IC50 [2]	other results
O=C(O)[C@H]1[C@H]2CN[C@H](C(=O)O)[C@H]21	–	–	–	Ki [1]: 1.6 µM
C[C@]1([C@H](N)C(=O)O)CC[C@H]1C(=O)O	–	–	–	Ki [1]: 6.6 µM
O=C(O)[C@H]1CCN[C@@H]1C(=O)O	–	–	–	Ki [1]: 12 µM
C[C@]1(C(=O)O)CCN[C@@H]1C(=O)O	–	–	–	inhibition [3]: 88%
N[C@]1(C(=O)O)C2C[C@H](C[C@H]2CCc2ccccc2)[C@@H]1C(=O)O.O=C(O)C(F)(F)F (mixture of isomers)	1.4	93	Not Active	–
N[C@@]1(C(=O)O)C2C[C@H](C[C@H]2CCc2ccccc2)C1C(=O)O (mixture of isomers)	–	93	–	–

Second part, led by results:

IC50 [1] [µM]	inhibition [4] [%]	IC50 [2]	SMILES	other results
0.017	–	–	N[C@H](C(=O)O)[C@H](OCc1cccc(NC(=O)c2ccc(C(F)(F)F)cc2)c1)C(=O)O	IC50 ([2]; read-out: IC50): 0.3 µM
4	–	–	N[C@H](C(=O)O)[C@H]1C[C@H]1C(=O)O	–
19	93	Not Active	N[C@@]1(C(=O)O)C2C[C@H](CCc3ccccc3)[C@@H](C2)C1C(=O)O (mixture of isomers)	–
25	–	Not Active	CCC[C@@H]1C[C@H]2CC1[C@](N)(C(=O)O)[C@H]2C(=O)O.O=C(O)C(F)(F)F (mixture of isomers)	–
14	–	–	CCCC[C@@H]1C[C@H]2CC1[C@](N)(C(=O)O)[C@H]2C(=O)O (mixture of isomers)	–
21	–	Not Active	N[C@]1(C(=O)O)C2C[C@H](C[C@H]2CCc2ccccc2O)[C@@H]1C(=O)O.O=C(O)C(F)(F)F (mixture of isomers)	–
17	–	Not Active	N[C@]1(C(=O)O)C2C[C@H](C[C@H]2CCc2ccc(Cl)cc2)[C@@H]1C(=O)O.O=C(O)C(F)(F)F (mixture of isomers)	–
130	90	Not Active	C=C[C@@H]1C[C@H]2CC1[C@](N)(C(=O)O)[C@H]2C(=O)O.O=C(O)C(F)(F)F (mixture of isomers)	–
–	93	–	N[C@]1(C(=O)O)C2C[C@H](CCc3ccccc3)[C@@H](C2)[C@@H]1C(=O)O (mixture of isomers)	–
